Reference: ChEMBL document CHEMBL1687917, “Increased bioavailability of tricin-amino acid derivatives via a prodrug approach” (J Med Chem, 2011)

Assays:
Mus musculus [1] = experiment: Toxicity in Crlj:CD1 (ICR) mouse assessed as abnormal appearance at 300 mg/kg/day, po for 14 days; format: organism-based; set-up: route oral; details: in vivo, 336 h
[2] = AUC (0 to 8 hrs) in Crl:CD (SD) rat at 100 mg/kg, po after 0.5 to 8 hrs; format: ADME, organism-based; set-up: time < 8 hr, dose 100 mg/kg, route oral; details: plasma
In short: (§1)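 Male Crl:CD (SD) rats were given a single oral bolus of the prodrug by gavage at 100, 300 or 1000 mg kg^-1. Blood was drawn from the tail at 0, 0.5, 2, 4 and 8 h, and plasma was separated by centrifugation (6000 rpm, 10 min, 4 °C) and held at -25 °C for no more than 19 days. Released tricin was quantified. Two Cmax values were reported, with AUC over 0-8 h; means ± SEMs, n = 3.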

[3] = Cmax in Crl:CD (SD) rat at 1000 mg/kg, po after 0.5 to 8 hrs by RP-HPLC; format: ADME, organism-based; set-up: dose 1000 mg/kg, route oral; details: in vivo; in short: as §1
Mus musculus [4] = experiment: Toxicity in Crlj:CD1 (ICR) mouse assessed as abnormal body weight at 300 mg/kg/day, po for 14 days; format: organism-based; set-up: route oral; details: in vivo, 336 h
Mus musculus [5] = experiment: Toxicity in Crlj:CD1 (ICR) mouse assessed as abnormal hematology at 300 mg/kg/day, po for 14 days; format: organism-based; set-up: route oral; details: in vivo, 336 h
Mus musculus [6] = experiment: Toxicity in Crlj:CD1 (ICR) mouse assessed as abnormal blood chemistry at 300 mg/kg/day, po for 14 days; format: organism-based; set-up: route oral; details: in vivo, 336 h
[7] = Cmax in Crl:CD (SD) rat at 100 mg/kg, po after 0.5 to 8 hrs by RP-HPLC; format: ADME, organism-based; set-up: dose 100 mg/kg, route oral; details: in vivo; in short: as §1
[8] = AUC (0 to 8 hrs) in Crl:CD (SD) rat at 1000 mg/kg, po after 0.5 to 8 hrs; format: ADME, organism-based; set-up: time < 8 hr, dose 1000 mg/kg, route oral; details: plasma; in short: as §1
[9] = Cmax in Crl:CD (SD) rat at 300 mg/kg, po after 0.5 to 8 hrs by RP-HPLC; format: ADME, organism-based; set-up: dose 300 mg/kg, route oral; details: in vivo; in short: as §1
Mus musculus [10] = experiment: Toxicity in Crlj:CD1 (ICR) mouse assessed as abnormal autopsy test at 300 mg/kg/day, po for 14 days; format: organism-based; set-up: route oral; details: in vivo, 336 h
[11] = Stability of the compound in MDCK cell lysate assessed as half life; format: ADME, cell-based, Canis lupus familiaris; details: dog
In short: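 Whole-cell lysate was prepared from 1.33 × 10⁶ MDCK cells with lysis buffer, and prodrugs were incubated with it. Half-life was taken as the time to 50% release of parent drug through carbamate hydrolysis by endogenous enzymes; means ± SEMs, n = 3.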

Mus musculus [12] = experiment: Toxicity in Crlj:CD1 (ICR) mouse assessed as abnormal food consumption at 300 mg/kg/day, po for 14 days; format: organism-based; set-up: route oral; details: in vivo, 336 h
[13] = AUC (0 to 8 hrs) in Crl:CD (SD) rat at 300 mg/kg, po after 0.5 to 8 hrs; format: ADME, organism-based; set-up: time < 8 hr, dose 300 mg/kg, route oral; details: plasma; in short: as §1
Plasma [14] = experiment: Plasma concentration in Crl:CD (SD) rat at 1000 mg/kg, po after 0.5 to 4 hrs; format: ADME, organism-based; set-up: dose 1000 mg/kg, route oral; details: in vivo
In short: (§2)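 Tricin was suspended in 1% aqueous methylcellulose (10 mL kg^-1), sonicated and given as a single gavage dose of 100, 300 or 1000 mg kg^-1 to male and female Crl:CD (SD) rats. Tail blood was taken at 0, 0.5, 2 and 4 h, and plasma tricin was quantified by RP-HPLC; means ± SEMs, n = 3.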

Plasma [15] = experiment: Plasma concentration in Crl:CD (SD) rat at 100 mg/kg, po after 0.5 to 4 hrs; format: ADME, organism-based; set-up: dose 100 mg/kg, route oral; details: in vivo; in short: as §2
Plasma [16] = experiment: Plasma concentration in Crl:CD (SD) rat at 300 mg/kg, po after 0.5 to 4 hrs; format: ADME, organism-based; set-up: dose 300 mg/kg, route oral; details: in vivo; in short: as §2

Structure (SMILES) | Activity (Mus musculus [1]) | AUC(0-t) at 8 h [2] | Cmax [3] | Activity (Mus musculus [4]) | Activity (Mus musculus [5]) | Activity (Mus musculus [6]) | Cmax [7] | AUC(0-t) at 8 h [8] | Cmax [9] | Activity (Mus musculus [10]) | half-life [11] | Activity (Mus musculus [12]) | AUC(0-t) at 8 h [13] | Cp (Plasma [14]) | Cp (Plasma [15]) | Cp (Plasma [16])
COc1cc(-c2cc(=O)c3c(O)cc(O)cc3o2)cc(OC)c1OC(=O)N[C@@H](C)C(=O)N[C@@H](CCC(=O)O)C(=O)O | Non-toxic | 10300 ng·h/mL | 2880 ng/mL | Non-toxic | Non-toxic | Non-toxic | 692 ng/mL | 21500 ng·h/mL | 2870 ng/mL | Non-toxic | 2.75 h | Non-toxic | 15100 ng·h/mL |  |  | 
COc1cc(-c2cc(=O)c3c(O)cc(O)cc3o2)cc(OC)c1O [TRICIN] |  |  |  |  |  |  |  |  |  |  |  |  |  | < 60 ng/mL | < 60 ng/mL | < 60 ng/mL
